We go through 2 compounds from ChEMBL document CHEMBL1122754, “Synthesis and evaluation of (17 alpha,20E)-21-[125I]iodo-19-norpregna-1,3,5(10),20-tetraene-3,17 -diol and (17 alpha,20E)-21-[125I]iodo-11 beta-methoxy-19-norpregna-1,3,5(10),20-tetraene-3,17-diol (17 alpha-(iodovinyl)estradiol derivatives) as high specific activity potential radiopharmaceuticals” (J Med Chem, 1984).

“And” between values parts separate entries of the source, which are not always exact repeats. Equal values may be shown once.

For series [1], the system named is Rattus norvegicus. In words: In vivo distribution of the drug in uterus was determined at 1 hr following injection of five microcurics of the radiolabeled [125 I] compound in rats. The class given is ADME, organism-based. Summed up:
(§1)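 Immature female Sprague-Dawley rats (20–25 days old) given 3–5 μCi of the ¹²⁵I-radioligand into the femoral vein; killed by cervical dislocation at 1, 2 or 3 h. Uterus blotted free of blood, 10–30-mg samples weighed. Heparinized blood centrifuged, 20-μL plasma samples taken. Gamma counting, dpm by absolute counting method. Expressed as percent dose/gram tissue; uterus/plasma ratio from these values.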

Series [2] relates to Rattus norvegicus. Nature of the series: In vivo distribution of the drug in plasma was determined at 1 hr following injection of five microcurics of the radiolabeled [125 I] compound in rats. Format: ADME, organism-based. Summed up: as §1
In series [3] the test system is Rattus norvegicus. In words: (§2) In vivo distribution of the drug in uterus/plasma was determined at 3h following injection of five microcurics of the radiolabeled [125 I] compound in rats. The class given is ADME, organism-based. As to conditions: other tissue. Summed up: as §1
The subject of series [4] is Rattus norvegicus. Nature of the series: In vivo distribution of the drug in uterus/plasma was determined at 2 hr following injection of five microcurics of the radiolabeled [125 I] compound in rats. The class given is ADME, organism-based. Summed up: as §1
The subject of series [5] is Rattus norvegicus. Nature of the series: In vivo distribution of the drug in uterus was determined at 3h following injection of five microcurics of the radiolabeled [125 I] compound in rats. The class given is ADME, organism-based. Summed up: as §1
Series [6] relates to Rattus norvegicus. Nature of the series: In vivo distribution of the drug in plasma was determined at 2 hr following injection of five microcurics of the radiolabeled [125 I] compound in rats. Format: ADME, organism-based. Summed up: as §1
Series [7] has as its system Rattus norvegicus. Nature of the series: In vivo distribution of the drug in uterus was determined at 2 hr following injection of five microcurics of the radiolabeled [125 I] compound in rats. Format: ADME, organism-based. In outline:
as §1

For series [8], the species on record is Rattus norvegicus. Nature of the series: Specific activity and expressed as Ci/mmol. Format: functional.
Series [9] relates to Rattus norvegicus. Nature of the series: In vivo distribution of the drug in plasma was determined at 3h following injection of five microcurics of the radiolabeled [125 I] compound in rats. The class given is ADME, organism-based. In outline:
as §1

For series [10], the system named is Rattus norvegicus. Nature of the series: In vivo distribution of the drug in uterus/plasma was determined at 1 hr following injection of five microcurics of the radiolabeled [125 I] compound in rats. The class given is ADME, organism-based. Summed up:
as §1

Series [11] concerns Rattus norvegicus. In words: In vivo effect when coinjected with estradiol (50 ug) in immature rat uterus (after 1 hr). Format: functional.
The test system of series [12] is Rattus norvegicus. In words: In vivo effect when coinjected with estradiol (50 ug) in immature rat liver (after 1 hr). The class given is functional.
Series [13] concerns Rattus norvegicus. Nature of the series: In vivo effect when coinjected with estradiol (50 ug) in immature rat plasma (after 1 hr). Format: functional.
Series [14] concerns Rattus norvegicus. Nature of the series: In vivo effect when coinjected with estradiol (50 ug) in immature rat muscle (after 1 hr). The class given is functional, Muscle tissue.
Series [15] has as its system Rattus norvegicus. The series is described as §2. The class given is ADME, organism-based. As to conditions: other tissue. Summed up: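 Female Sprague-Dawley rats aged 20–25 days received 3–5 µCi of the [125I] radioligand via the femoral vein and were killed by cervical dislocation at 1, 2 and 3 h. Uterus was blotted free of blood, and 10–30 mg samples were weighed. Heparinized blood was centrifuged, and 20 µL plasma samples were taken. Samples were gamma-counted, with dpm found by absolute counting. Values are % dose/g, and the uterus/plasma ratio was derived from them.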
This is another data set of the same source.

As for `C[C@]12CC[C@@H]3c4ccc(O)cc4CC[C@H]3[C@@H]1CC[C@@]2(O)/C=C/[125I]`, the Distribution in series [1] turned out to be 5.89%; in [2], 1.09%; in [5], 1.1%; in series [6], 0.192%; in [7], 0.96%; in [9], 0.113%. For the same compound, the figures for the uterus/plasma ratio in series [3], in series [4] and in [10] were 9.7, 5 and 5.5, respectively. For the same compound, the Specific activity in series [8] is 2200 Ci mM-1 and 2152 Ci mM-1.
Regarding `CO[C@H]1C[C@@]2(C)[C@@H](CC[C@@]2(O)/C=C/[125I])[C@@H]2CCc3cc(O)ccc3[C@H]21`, the Distribution in series [1] is listed as 8.18%; in series [2] it was 0.28%; in series [5], 15.9%; in [6] it was 0.25%; in series [7], 17.2%; in [9], 0.24%. In addition, the Dose in series [11] stood at 1.25%; in [12] it was 4.52%; in series [13], 0.34%; in series [14], 1.29%. Moreover, the figures for the uterus/plasma ratio in series [4], in [15] and in [10] were 68.3, 66.3 and 29, respectively.
